Assay results as given in ChEMBL document CHEMBL4261517, “A structurally guided dissection-then-evolution strategy for ligand optimization of smoothened receptor” (Medchemcomm, 2017).
pIC50: −log10 of the molar value.

Tests used:
[1] = Stability of the compound in DMEM at […] by RP-HPLC analysis; type: physicochemical
[2] = target: Protein smoothened (Homo sapiens) (UniProt Q99835); assay: Binding affinity to recombinant human N-terminal FLAG/His10-tagged/C-terminal His10-tagged flavodoxin-fused Smo receptor expressed in HEK293F cells assessed as melting temperature at 100 uM after 40 mins by CPM dye based spectrofluorometric method; type: cell-based
Outline: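 Purified SMO in micelles mixed with thiol-reactive CPM dye and thermally denatured. Fluorescence (365/460 nm) followed as exposed cysteines react. Tm taken as the temperature at which 50% of the fluorescence increase is reached.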

Protein smoothened = Protein smoothened (Mus musculus, UniProt P56726); assay: Antagonist activity at Smo receptor in mouse NIH/3T3 cells harboring GRE-Luc assessed as inhibition of SAG-induced Hh signaling pathway preincubated for 1 to 2 hrs followed by SAG addition and measured after 24 hrs by Bright-Glo luciferase reporter gene assay; type: functional, cell-based
Outline: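 Light II cells (NIH-3T3 stably carrying a Gli-responsive firefly luciferase reporter) treated with compound for 24 h. Luciferase read-out of Hedgehog pathway inhibition. IC50 reported as mean ± SEM from at least three independent experiments, each run in duplicate.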

Sequence of Protein smoothened (P56726 whole entry): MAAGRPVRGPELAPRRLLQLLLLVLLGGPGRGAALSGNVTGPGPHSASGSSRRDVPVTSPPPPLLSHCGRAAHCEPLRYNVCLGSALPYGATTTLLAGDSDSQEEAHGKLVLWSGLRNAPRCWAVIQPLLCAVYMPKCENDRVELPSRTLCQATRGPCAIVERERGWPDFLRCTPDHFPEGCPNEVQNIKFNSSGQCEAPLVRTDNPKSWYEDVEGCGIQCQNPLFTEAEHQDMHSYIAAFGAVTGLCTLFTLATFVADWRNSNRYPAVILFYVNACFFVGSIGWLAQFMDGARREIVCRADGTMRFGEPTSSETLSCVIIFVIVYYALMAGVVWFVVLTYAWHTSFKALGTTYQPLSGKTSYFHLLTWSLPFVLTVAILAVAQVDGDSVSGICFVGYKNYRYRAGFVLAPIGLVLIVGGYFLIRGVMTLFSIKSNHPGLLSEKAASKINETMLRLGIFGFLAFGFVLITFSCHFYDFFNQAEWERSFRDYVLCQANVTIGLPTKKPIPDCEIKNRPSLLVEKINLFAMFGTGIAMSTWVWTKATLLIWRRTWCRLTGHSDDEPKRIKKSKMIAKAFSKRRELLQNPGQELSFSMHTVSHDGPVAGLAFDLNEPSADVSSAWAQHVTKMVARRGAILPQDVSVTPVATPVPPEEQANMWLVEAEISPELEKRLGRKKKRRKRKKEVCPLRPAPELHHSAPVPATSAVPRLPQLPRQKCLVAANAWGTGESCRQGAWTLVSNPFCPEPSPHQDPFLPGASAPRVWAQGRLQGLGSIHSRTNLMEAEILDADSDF
Sequence of Protein smoothened (Homo sapiens) (Q99835 whole entry, the tested form may be a part): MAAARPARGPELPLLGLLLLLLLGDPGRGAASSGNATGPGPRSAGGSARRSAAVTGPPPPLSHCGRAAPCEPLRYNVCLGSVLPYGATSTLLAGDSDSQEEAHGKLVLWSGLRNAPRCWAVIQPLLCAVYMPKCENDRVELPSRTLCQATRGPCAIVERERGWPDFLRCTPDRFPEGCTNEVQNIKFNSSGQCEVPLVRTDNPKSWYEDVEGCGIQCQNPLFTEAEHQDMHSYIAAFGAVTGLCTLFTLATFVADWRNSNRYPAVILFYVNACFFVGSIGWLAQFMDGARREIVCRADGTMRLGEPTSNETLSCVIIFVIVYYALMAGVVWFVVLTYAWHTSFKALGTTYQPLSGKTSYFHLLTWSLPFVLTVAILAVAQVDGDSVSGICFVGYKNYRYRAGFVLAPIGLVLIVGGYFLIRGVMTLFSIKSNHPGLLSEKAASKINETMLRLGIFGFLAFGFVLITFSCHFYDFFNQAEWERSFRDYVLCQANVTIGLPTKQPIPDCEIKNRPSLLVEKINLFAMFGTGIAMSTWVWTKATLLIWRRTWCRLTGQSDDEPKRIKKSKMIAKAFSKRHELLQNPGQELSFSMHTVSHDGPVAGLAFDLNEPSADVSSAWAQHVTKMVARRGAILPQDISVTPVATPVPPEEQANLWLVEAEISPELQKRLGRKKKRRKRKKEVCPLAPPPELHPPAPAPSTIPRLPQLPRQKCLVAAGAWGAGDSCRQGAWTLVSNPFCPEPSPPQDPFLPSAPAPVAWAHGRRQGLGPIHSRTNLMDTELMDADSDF

Stability [1] | Tm [2] | pIC50 (Protein smoothened) | SMILES
Stable | – | – | CN(Cc1ccc(F)cc1C(F)(F)F)C1CCN(c2nnc(-c3ccnn3C)c3ccccc23)CC1
– | 59 °C | 5.54 | CN(C(=O)c1ccc(C=O)cc1)C1CCN(c2nnc(-c3ccnn3C)c3ccccc23)CC1
– | 58.5 °C | 5.85 | CN(C)c1ccc(C(=O)N(C)C2CCN(c3nnc(-c4ccnn4C)c4ccccc34)CC2)cc1
– | 58.2 °C | 5.70 | CN(C(=O)c1ccc(N)cc1)C1CCN(c2nnc(-c3ccnn3C)c3ccccc23)CC1
– | 60.3 °C | < 5.00 | COC(=O)c1ccc(C(=O)N(C)C2CCN(c3nnc(-c4ccnn4C)c4ccccc34)CC2)cc1
Stable | – | – | CN(C(=O)c1ccccc1)C1CCN(c2nnc(-c3ccnn3C)c3ccccc23)CC1
– | 61 °C | 6.63 | CN(C(=O)c1ccc([N+](=O)[O-])cc1)C1CCN(c2nnc(-c3ccnn3C)c3ccccc23)CC1
– | 59.4 °C | 5.57 | CN(C(=O)c1ccc(S(=O)(=O)O)cc1)C1CCN(c2nnc(-c3ccnn3C)c3ccccc23)CC1
– | 56.8 °C | < 5.00 | CN(C(=O)c1ccc(C(=O)O)cc1)C1CCN(c2nnc(-c3ccnn3C)c3ccccc23)CC1
Stable | – | – | CN(C(=O)c1ccc(F)cc1C(F)(F)F)C1CCN(c2ccc(-c3ccnn3C)c3ccccc23)CC1
– | 56.3 °C | < 5.00 | CN(C(=O)c1ccc(S(C)(=O)=O)cc1)C1CCN(c2nnc(-c3ccnn3C)c3ccccc23)CC1
Stable | – | – | CN(C(=O)c1ccc(F)cc1C(F)(F)F)C1CCN(c2nnc(-c3ccnn3C)c3ccccc23)CC1 [TALADEGIB]
– | 57.1 °C | 5.49 | CN(C(=O)c1ccc(S(N)(=O)=O)cc1)C1CCN(c2nnc(-c3ccnn3C)c3ccccc23)CC1
– | 59.1 °C | 5.80 | CN(C(=O)c1ccc(F)cc1)C1CCN(c2nnc(-c3ccnn3C)c3ccccc23)CC1
Stable | – | – | CN(C(=O)c1ccc(F)cc1C(F)(F)F)C1CCN(c2nnc(Cl)c3ccccc23)CC1
– | 56.8 °C | < 5.00 | CN(C(=O)c1ccc(NCC(=O)O)cc1)C1CCN(c2nnc(-c3ccnn3C)c3ccccc23)CC1
– | 59.7 °C | 5.52 | CN(C(=O)c1ccc(C(N)=O)cc1)C1CCN(c2nnc(-c3ccnn3C)c3ccccc23)CC1
– | 60.2 °C | < 5.00 | CN(C(=O)c1ccc(CC=O)cc1)C1CCN(c2nnc(-c3ccnn3C)c3ccccc23)CC1
– | 58.4 °C | 5.74 | CN(C(=O)c1ccc(OCc2ccccc2)cc1)C1CCN(c2nnc(-c3ccnn3C)c3ccccc23)CC1
– | 59.4 °C | 6.06 | CN(C(=O)c1ccc(B(O)O)cc1)C1CCN(c2nnc(-c3ccnn3C)c3ccccc23)CC1
– | 59.6 °C | 6.57 | CN(C(=O)c1ccc(Oc2ccccc2)cc1)C1CCN(c2nnc(-c3ccnn3C)c3ccccc23)CC1
